Data reported in ChEMBL document CHEMBL3596119, “Synthesis and biological characterization of a promising F-18 PET tracer for vesicular acetylcholine transporter” (Bioorg Med Chem, 2015).

How the values were obtained:
Lung [1] = test: Biodistribution in Sprague-Dawley rat lung at 2.2 MBq/120 uL, iv after 60 mins by gamma counting; type: ADME, organism-based; details: in vivo, 1 h
Procedure, shortened: (§1)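 Adult male SD rats, isoflurane (2-3%)/oxygen anesthesia, tail-vein injection of ~2.2 MBq/120 μL tracer in 10% ethanol in saline; euthanized under anesthesia at the stated time (n = 4 per time point). Brain dissected into regions, remainder kept for total brain; organs, blood, bone collected and weighed, gamma-counted against a standard dilution of injectate; %ID/g calculated.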

Muscle tissue [2] = test: Biodistribution in Sprague-Dawley rat muscle at 2.2 MBq/120 uL, iv after 60 mins by gamma counting; type: ADME, organism-based; details: in vivo, 1 h; procedure, shortened: as §1
Rattus norvegicus [3] = test: Biodistribution in Sprague-Dawley rat fat at 2.2 MBq/120 uL, iv after 60 mins by gamma counting; type: ADME, organism-based, Adipose tissue; details: in vivo, 1 h; procedure, shortened: as §1
Rattus norvegicus [4] = test: Biodistribution in Sprague-Dawley rat total brain at 2.2 MBq/120 uL, iv after 60 mins by gamma counting; type: ADME, organism-based; details: in vivo, 1 h
Procedure, shortened: (§2)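 Injected by tail vein in 10% ethanol in saline into adult male SD rats under 2-3% isoflurane/oxygen anesthesia. Rats were killed under anesthesia, n = 4 per time point. Total brain and other tissues were weighed and gamma-counted against a standard dilution of the injectate. Values are %ID/g.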

Blood [5] = test: Biodistribution in Sprague-Dawley rat blood at 2.2 MBq/120 uL, iv after 120 mins by gamma counting; type: ADME, organism-based; details: in vivo, 2 h; procedure, shortened: as §1
Heart [6] = test: Biodistribution in Sprague-Dawley rat heart at 2.2 MBq/120 uL, iv after 120 mins by gamma counting; type: ADME, organism-based; details: in vivo, 2 h; procedure, shortened: as §1
Lung [7] = test: Biodistribution in Sprague-Dawley rat lung at 2.2 MBq/120 uL, iv after 120 mins by gamma counting; type: ADME, organism-based; details: in vivo, 2 h; procedure, shortened: as §1
Muscle tissue [8] = test: Biodistribution in Sprague-Dawley rat muscle at 2.2 MBq/120 uL, iv after 120 mins by gamma counting; type: ADME, organism-based; details: in vivo, 2 h; procedure, shortened: as §1
Spleen [9] = test: Biodistribution in Sprague-Dawley rat spleen at 2.2 MBq/120 uL, iv after 120 mins by gamma counting; type: ADME, organism-based; details: in vivo, 2 h; procedure, shortened: as §1
Kidney [10] = test: Biodistribution in Sprague-Dawley rat kidney at 2.2 MBq/120 uL, iv after 120 mins by gamma counting; type: ADME, organism-based; details: in vivo, 2 h; procedure, shortened: as §1
Liver [11] = test: Biodistribution in Sprague-Dawley rat liver at 2.2 MBq/120 uL, iv after 120 mins by gamma counting; type: ADME, organism-based; details: in vivo, 2 h; procedure, shortened: as §1
Bone [12] = test: Biodistribution in Sprague-Dawley rat bone at 2.2 MBq/120 uL, iv after 120 mins by gamma counting; type: ADME, organism-based, Bone element; details: in vivo, 2 h; procedure, shortened: as §1
Rattus norvegicus [13] = test: Biodistribution in Sprague-Dawley rat total brain at 2.2 MBq/120 uL, iv after 120 mins by gamma counting; type: ADME, organism-based; details: in vivo, 2 h; procedure, shortened: as §1
Cerebellum = test: Biodistribution in Sprague-Dawley rat cerebellum at 2.2 MBq/120 uL, iv after 5 mins by gamma counting; type: ADME, organism-based; details: in vivo; procedure, shortened: as §1
Cortex = test: Biodistribution in Sprague-Dawley rat cortex at 2.2 MBq/120 uL, iv after 5 mins by gamma counting; type: ADME, organism-based; details: in vivo; procedure, shortened: as §1
Striatum [14] = test: Biodistribution in Sprague-Dawley rat striatum at 2.2 MBq/120 uL, iv after 5 mins by gamma counting; type: ADME, organism-based; details: in vivo; procedure, shortened: as §1
Thalamus = test: Biodistribution in Sprague-Dawley rat thalamus at 2.2 MBq/120 uL, iv after 5 mins by gamma counting; type: ADME, organism-based; details: in vivo; procedure, shortened: as §1
Hippocampus = test: Biodistribution in Sprague-Dawley rat hippocampus at 2.2 MBq/120 uL, iv after 5 mins by gamma counting; type: ADME, organism-based; details: in vivo; procedure, shortened: as §1
Striatum [15] = test: Biodistribution in Sprague-Dawley rat striatum at 2.2 MBq/120 uL, iv after 30 mins by gamma counting; type: ADME, organism-based; details: in vivo, 0.5 h; procedure, shortened: as §1
Striatum [16] = test: Biodistribution in Sprague-Dawley rat striatum at 2.2 MBq/120 uL, iv after 60 mins by gamma counting; type: ADME, organism-based; details: in vivo, 1 h; procedure, shortened: as §1
Striatum [17] = test: Biodistribution in Sprague-Dawley rat striatum at 2.2 MBq/120 uL, iv after 120 mins by gamma counting; type: ADME, organism-based; details: in vivo, 2 h; procedure, shortened: as §1
Plasma [18] = test: Metabolic stability in monkey plasma assessed as radioactivity at 15 to 106 MBq after 5 to 60 mins by HPLC analysis; type: ADME, cell-free, Macaca mulatta; details: rhesus monkey
Plasma [19] = test: Retention time in monkey plasma assessed as radioactivity at 15 to 106 MBq after 5 to 60 mins by HPLC analysis; type: ADME, cell-free, Macaca mulatta; details: rhesus monkey
Plasma [20] = test: Drug metabolism in Sprague-Dawley rat plasma assessed as radioactivity at 15 to 106 MBq, iv after 5 to 60 mins by HPLC analysis; type: ADME, organism-based
Striatum [21] = test: Ex-vivo drug uptake in Sprague-Dawley rat striatum at 63 MBq, iv after 60 mins by autoradiography; type: ADME, organism-based; details: 1 h
Procedure, shortened: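 One adult male SD rat received ~63.0 MBq by tail vein under anesthesia and was killed at 60 min. The brain was snap-frozen and cut into 100 μm horizontal sections. Sections were exposed to film for 12 h at -80 °C. Striatum-to-cerebellum ratio was quantified over 30 slices.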

Heart [22] = test: Biodistribution in Sprague-Dawley rat heart at 2.2 MBq/120 uL, iv after 5 mins by gamma counting; type: ADME, organism-based; details: in vivo; procedure, shortened: as §1
Lung [23] = test: Biodistribution in Sprague-Dawley rat lung at 2.2 MBq/120 uL, iv after 5 mins by gamma counting; type: ADME, organism-based; details: in vivo; procedure, shortened: as §1
Rattus norvegicus [24] = test: Biodistribution in Sprague-Dawley rat fat at 2.2 MBq/120 uL, iv after 5 mins by gamma counting; type: ADME, organism-based, Adipose tissue; details: in vivo; procedure, shortened: as §1
Spleen [25] = test: Biodistribution in Sprague-Dawley rat spleen at 2.2 MBq/120 uL, iv after 5 mins by gamma counting; type: ADME, organism-based; details: in vivo; procedure, shortened: as §1
Kidney [26] = test: Biodistribution in Sprague-Dawley rat kidney at 2.2 MBq/120 uL, iv after 5 mins by gamma counting; type: ADME, organism-based; details: in vivo; procedure, shortened: as §1
Liver [27] = test: Biodistribution in Sprague-Dawley rat liver at 2.2 MBq/120 uL, iv after 5 mins by gamma counting; type: ADME, organism-based; details: in vivo; procedure, shortened: as §1
Rattus norvegicus [28] = test: Biodistribution in Sprague-Dawley rat total brain at 2.2 MBq/120 uL, iv after 5 mins by gamma counting; type: ADME, organism-based; details: in vivo; procedure, shortened: as §2
Blood [29] = test: Biodistribution in Sprague-Dawley rat blood at 2.2 MBq/120 uL, iv after 30 mins by gamma counting; type: ADME, organism-based; details: in vivo, 0.5 h; procedure, shortened: as §1
Heart [30] = test: Biodistribution in Sprague-Dawley rat heart at 2.2 MBq/120 uL, iv after 30 mins by gamma counting; type: ADME, organism-based; details: in vivo, 0.5 h; procedure, shortened: as §1
Lung [31] = test: Biodistribution in Sprague-Dawley rat lung at 2.2 MBq/120 uL, iv after 30 mins by gamma counting; type: ADME, organism-based; details: in vivo, 0.5 h; procedure, shortened: as §1
Muscle tissue [32] = test: Biodistribution in Sprague-Dawley rat muscle at 2.2 MBq/120 uL, iv after 30 mins by gamma counting; type: ADME, organism-based; details: in vivo, 0.5 h; procedure, shortened: as §1
Rattus norvegicus [33] = test: Biodistribution in Sprague-Dawley rat fat at 2.2 MBq/120 uL, iv after 30 mins by gamma counting; type: ADME, organism-based, Adipose tissue; details: in vivo, 0.5 h; procedure, shortened: as §1
Spleen [34] = test: Biodistribution in Sprague-Dawley rat spleen at 2.2 MBq/120 uL, iv after 30 mins by gamma counting; type: ADME, organism-based; details: in vivo, 0.5 h; procedure, shortened: as §1
Liver [35] = test: Biodistribution in Sprague-Dawley rat liver at 2.2 MBq/120 uL, iv after 30 mins by gamma counting; type: ADME, organism-based; details: in vivo, 0.5 h; procedure, shortened: as §1
Bone [36] = test: Biodistribution in Sprague-Dawley rat bone at 2.2 MBq/120 uL, iv after 30 mins by gamma counting; type: ADME, organism-based, Bone element; details: in vivo, 0.5 h; procedure, shortened: as §1
Rattus norvegicus [37] = test: Biodistribution in Sprague-Dawley rat total brain at 2.2 MBq/120 uL, iv after 30 mins by gamma counting; type: ADME, organism-based; details: in vivo, 0.5 h; procedure, shortened: as §2
Blood [38] = test: Biodistribution in Sprague-Dawley rat blood at 2.2 MBq/120 uL, iv after 60 mins by gamma counting; type: ADME, organism-based; details: in vivo, 1 h; procedure, shortened: as §1

Drug uptake (Lung [1]): 0.738 % ID/g
Drug uptake (Muscle tissue [2]): 0.253 % ID/g
Drug uptake (Rattus norvegicus [3]): 0.548 % ID/g
Drug uptake (Rattus norvegicus [4]): 0.425 % ID/g
Drug uptake (Blood [5]): 0.356 % ID/g
Drug uptake (Heart [6]): 0.336 % ID/g
Drug uptake (Lung [7]): 0.551 % ID/g
Drug uptake (Muscle tissue [8]): 0.235 % ID/g
Drug uptake (Spleen [9]): 0.376 % ID/g
Drug uptake (Kidney [10]): 0.489 % ID/g
Drug uptake (Liver [11]): 0.382 % ID/g
Drug uptake (Bone [12]): 0.537 % ID/g
Drug uptake (Rattus norvegicus [13]): 0.409 % ID/g
Drug uptake (Cerebellum): 0.593 % ID/g
Drug uptake (Cortex): 0.777 % ID/g
Drug uptake (Striatum [14]): 0.782 % ID/g
Drug uptake (Thalamus): 0.691 % ID/g
Drug uptake (Hippocampus): 0.645 % ID/g
Drug uptake (Striatum [15]): 0.886 % ID/g
Drug uptake (Striatum [16]): 0.819 % ID/g
Drug uptake (Striatum [17]): 0.761 % ID/g
Stability (Plasma [18]): 76%
Retention_time (Plasma [19]): 9 min
Drug metabolism (Plasma [20]): metabolite_detected
Drug uptake (Striatum [21]): Active
Drug uptake (Heart [22]): 0.706 % ID/g
Drug uptake (Lung [23]): 2.255 % ID/g
Drug uptake (Rattus norvegicus [24]): 0.144 % ID/g
Drug uptake (Spleen [25]): 1.265 % ID/g
Drug uptake (Kidney [26]): 2.363 % ID/g
Drug uptake (Liver [27]): 1.065 % ID/g
Drug uptake (Rattus norvegicus [28]): 0.684 % ID/g
Drug uptake (Blood [29]): 0.27 % ID/g
Drug uptake (Heart [30]): 0.39 % ID/g
Drug uptake (Lung [31]): 0.973 % ID/g
Drug uptake (Muscle tissue [32]): 0.258 % ID/g
Drug uptake (Rattus norvegicus [33]): 0.324 % ID/g
Drug uptake (Spleen [34]): 0.685 % ID/g
Drug uptake (Liver [35]): 0.523 % ID/g
Drug uptake (Bone [36]): 0.369 % ID/g
Drug uptake (Rattus norvegicus [37]): 0.482 % ID/g
Drug uptake (Blood [38]): 0.338 % ID/g
SMILES: O=C(c1ccc(F)cc1)C1CCN(C2Cc3c(cccc3OCC[18F])CC2O)CC1 (single isomer, unassigned; (-))
